Test results: ChEMBL document CHEMBL4622920, “Synthesis and evaluation of heterocycle structures as potential inhibitors of Mycobacterium tuberculosis UGM” (Bioorg Med Chem, 2020)
Values after ≈ are worked out from the molar mass of the structure shown. Active and inactive are the calls of the source. The rule behind the calls is not given here.

Key:
[1] = tested on: Mycobacterium tuberculosis; test: Displacement of UDP-fluorescein from non-reduced form of Mycobacterium tuberculosis UDP-galactopyranose mutase by fluorescence polarization assay relative to control; design: concentration or dose not given beside the values; settings: concentration not given here
How it was run: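 Single-point fluorescence polarization competition with inhibitor at 1 mM final. Non-reduced recombinant Mt UGM at 580 nM with 18 nM UDP-fluorescein probe. Read at room temperature in sodium phosphate buffer pH 7.0. Reported as percent inhibition; screening also done at 100 µM. Kd followed when inhibition at 1 mM exceeded 30%.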

[2] = Displacement of UDP-fluorescein from non-reduced form of Mycobacterium tuberculosis UDP-galactopyranose mutase by fluorescence polarization assay
How it was run: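 Recombinant Mt UGM (pET-29b construct) used dialysed and non-reduced at 580 nM. UDP-fluorescein probe at 18 nM. Inhibitors titrated over 0–1 mM. Kd derived from competitive fluorescence polarization. Probe affinity measured by enzyme dilutions in 50 mM sodium phosphate pH 7.0 at room temperature, in triplicate.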

[3] = tested on: Mycobacterium tuberculosis; test: Antitubercular activity against Mycobacterium tuberculosis mc2 6230 assessed as inhibition of bacterial growth at 30 ng/ml incubated for 7 days by broth dilution method; type: functional, organism-based
How it was run: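 Mt mc²6230 pantothenate auxotroph grown at 37°C static in 7H9 broth with OADC and 109 µM pantothenic acid. Log-phase culture diluted to OD600 0.05. Compound serially diluted 2-fold from a 10 mg/ml DMSO stock. Plates wrapped and incubated at 37°C for 7 days. Isoniazid served as positive control and DMSO as vehicle control. Growth was read visually as turbidity.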

[4] = tested on: Mycobacterium tuberculosis; test: Inhibition of reduced form of Mycobacterium tuberculosis UDP-galactopyranose mutase assessed as conversion of UDP-Galf to UDP-Galp at 0.5 mM using UDP-Galf as substrate compound incubated with enzyme at 5 mins after enzyme reduction with sodium dithionite by HPLC analysis relative to control
How it was run: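 Recombinant Mt UGM (60 nM) in 100 mM NaH₂PO₄ pH 7.4 at room temperature. Enzyme pre-incubated 5 min, then reduced with 12.5 mM sodium dithionite and incubated with or without inhibitor. UDP-α-Galf (25 µM final) added. Samples taken at five times and quenched in liquid N₂. Conversion to UDP-Galp quantified by C18 HPLC with UV detection at 262 nm.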

[5] = tested on: Mycobacterium tuberculosis; test: Antitubercular activity against Mycobacterium tuberculosis mc2 6230 assessed as inhibition of bacterial growth incubated for 7 days by broth dilution method; type: functional; settings: mc2 6230, 168 h
How it was run: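 Pantothenate-auxotrophic Mt mc²6230 grown in 7H9/OADC plus 109 µM pantothenic acid at 37°C without agitation. Broth microdilution started from culture at OD600 0.05. Twofold series covered 1.5–100 µg/ml. Plates were read after 7 days at 37°C. MIC is the lowest concentration with no visible turbidity change. Duplicates were run on three independent occasions.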

## O=C1O/C(=C/I)Cn2c1c(I)c1ccccc12
[1]
  inhibition: 61.6%
[2]
  Kd: 2000 µM

## COC(=O)c1[nH]c2cc3c(cc2c1I)OCO3
[1]
  inhibition: 23.1%

## NNC(=O)c1ccncc1
[3]
  inhibition: Active

## CC1=C(c2cc3ccccc3o2)C(=O)O/C1=C\C(C)C
[1]
  inhibition: 0%

## O=C(O)C(Cc1ccc(I)cc1)NC1NC(c2ccc(Cl)c(Cl)c2)=CS1 (centres undefined)
[2]
  Kd: 8 µM

## C#CCn1c(C(=O)O)c(I)c2cc(OC)ccc21
[1]
  inhibition: 15%

## CC1=C(c2ccc(-c3ccccc3)cc2)C(=O)O/C1=C\C(C)C
[1]
  inhibition: 19.2%

## COc1ccc2cc(C3=C(C)/C(=C/C(C)C)OC3=O)ccc2c1
[1]
  inhibition: 7.4%

## CCCCC#C/C=C1\Cn2c(c(I)c3cc(OC)ccc32)C(=O)O1
[2]
  Kd: 61.3 µM
[4]
  inhibition: 95.5%
[5]
  MIC: 50 µg/mL (≈ 115 µM)

## O=c1ccn([C@@H]2O[C@H](COP(=O)(O)OP(=O)(O)O[C@H]3O[C@@H]([C@H](O)CO)C(F)(F)C3(F)F)[C@@H](O)[C@H]2O)c(=O)[nH]1
[2]
  Kd: 53 µM

## C#CCn1c(C(=O)O)c(I)c2cc3c(cc21)OCO3
[1]
  inhibition: 46.2%
[2]
  Kd: 220 µM

## C#CCn1c(C(=O)OC)cc2cc(F)ccc21
[1]
  inhibition: 0%

## C#CCn1c(C(=O)O)c(I)c2ccccc21
[1]
  inhibition: 7.4%

## C[N+](C)(C)CC(=O)N/N=C/c1ccc(O)c(O)c1
[2]
  Kd: 3 µM

## CC1=C(c2ccc(F)cc2)C(=O)O/C1=C\C(C)C
[1]
  inhibition: 9%

## CCCCC#C/C=C1\Cn2c(c(I)c3cc4c(cc32)OCO4)C(=O)O1
[2]
  Kd: 58.3 µM
[4]
  inhibition: 60.2%
[5]
  MIC: 3.1 µg/mL (≈ 6.9 µM)

## CC1=C(c2ccoc2)C(=O)O/C1=C\C(C)C
[1]
  inhibition: 5.2%

## CCCCC#C/C=C1\Cn2c(c(I)c3ccccc32)C(=O)O1
[2]
  Kd: 66 µM
[4]
  inhibition: 72.9%
[5]
  MIC: 6.2 µg/mL (≈ 15.3 µM)

## COC(=O)c1cc2ccccc2[nH]1
[1]
  inhibition: 2%

## CC1=C(Br)C(=O)O/C1=C\C(C)C
[1]
  inhibition: 7.3%

## COC(=O)c1[nH]c2ccccc2c1I
[1]
  inhibition: 11.5%

## COC(=O)c1cn(Cc2ccccc2)c2ccccc12
[1]
  inhibition: 5.1%

## O=C1O/C(=C(/I)c2ccccc2)Cn2c1c(I)c1ccccc12
[1]
  inhibition: 22.8%

## O=C1O/C(=C/I)Cn2c1c(I)c1cc(F)ccc12
[1]
  inhibition: 19.1%

## CC1=C(c2ccncc2)C(=O)O/C1=C\C(C)C
[1]
  inhibition: 3%

## C/C(I)=C1/Cn2c(c(I)c3ccccc32)C(=O)O1
[1]
  inhibition: 14.9%
